Source: PubChem BioAssay (several laboratories)
The list is not random: actives were taken first. Their share in the collection is about 4.9%.
CHT PAM = CHT positive allosteric modulators, primary screen, cell-based, membrane potential dye, choline EC20; CHT-expressing cells; active compounds read high; LV-AA mutant CHT in HEK293 cells; AID 488977, 2010; B-score at 10 µM; High affinity choline transporter 1 (Homo sapiens), Q9GZV3; 310,000 compounds, 0.49% hits;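 active = initial fluorescence not abnormally high and integrated response B-score, plate-corrected, over 3 SD above library mean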
Lipid droplet = inhibitors of hepatocyte lipid droplet formation, primary screen, imaging, high-throughput imaging, BODIPY stain; AML12 mouse hepatocytes, oleate lipid droplets; inhibition, % at 6.5 µM; 240,000 compounds, 0.4% hits;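 active = lipid droplet intensity inhibited by at least 50%, with more than 500 cells counted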
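Test system: AML12 hepatocytes (mouse); reagent: oleate loading, 100 µM; dosing: one dose, 6.5 µM compound; incubation: overnight exposure; signal: fluorescence imaging, 20x objective, two fields per well; read-out basis: % inhibition of corrected integrated BODIPY droplet signal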
PHOSPHO1 block = PubChem AID 1565. 290,000 compounds, 1.1% hits. recombinant PHOSPHO1, absorbance phosphatase assay. inhibition, % at 13.3 µM; in the data active = inhibition above about 60%
Target sequence (Q8TCT1 whole entry, looked up): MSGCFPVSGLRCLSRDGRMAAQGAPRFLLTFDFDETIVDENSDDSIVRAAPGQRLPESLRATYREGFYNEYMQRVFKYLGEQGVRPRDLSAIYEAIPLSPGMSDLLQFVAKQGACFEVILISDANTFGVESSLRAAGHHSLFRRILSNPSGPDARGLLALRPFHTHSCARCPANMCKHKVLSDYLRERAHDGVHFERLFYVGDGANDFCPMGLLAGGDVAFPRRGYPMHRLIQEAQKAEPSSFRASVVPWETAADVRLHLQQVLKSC
HSF1 inh = HSF1 inhibitors in luciferase reporter cells, primary screen, cell-based, NIH3T3, luminescence | NIH3T3-HGL HSE-luciferase, MG132-induced, luminescence 8 h; active compounds read low | activity change, negative = inhibition, % at 7.5 µM (by protocol) | 300,000 compounds, 0.77% hits | AID 2098, 2009;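 active = more than half of replicate wells show activity change below -50%, luminescence cut by over half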;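 also: luciferase reports HSF-1 transcriptional activity via heat shock element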
CHT inh = inhibitors of human choline transporter CHT | CHT-expressing cells, membrane potential dye, choline response; active compounds read low | 310,000 compounds, 0.86% hits | B-score at 10 µM | High affinity choline transporter 1 (Homo sapiens), Q9GZV3 | AID 488975, 2010;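 active = B-score over 3 SD under the library average, and starting fluorescence ratio not unusually high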;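 also: choline stimulus applied at its EC90 after an EC20 pre-addition; B-score computed on integrated fluorescence ratio after choline addition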
HSF-1 act = HSF-1 activators, primary screen, NIH3T3-HGL cells, MG132 stress, luminescence, single point | 300,000 compounds, 1.7% hits | activation, % at 9 µM | NIH3T3-HGL HSF-1 luciferase reporter, 8 h; 100% = twice DMSO control signal;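 active = mean replicate activation of at least 50% with a set share of replicates each reaching 50%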
Hits are given with their value; i = inactive; nt = no result given.

SMILES | CHT PAM | Lipid droplet | PHOSPHO1 block | HSF1 inh | CHT inh | HSF-1 act
Cc1nn(CCC(=O)NNC(=S)Nc2ccc(Cl)cc2)c(C)c1[N+](=O)[O-] | i | i | i | i | i | i
O=C(COC(=O)c1ccccc1Nc1ccc(SC(F)F)cc1)NC1CC1 | i | i | i | i | i | 79
COCCNC(=S)NNc1ccc(Cl)c(C(=O)O)c1 | i | i | i | i | i | i
COc1ccccc1-n1c(SCC(=O)Nc2cccc(C(=O)O)c2)nnc1-c1ccccc1C | i | nt | i | i | i | i
CCC(C)(C)NC(=O)C(c1ccc(OC)cc1)N(C(=O)CCC(=O)Nc1cc(C)on1)c1ccccc1F (configuration not stated) | i | i | i | i | i | i
Nc1c2c(nc3cccc(Cl)c13)N(c1ccccc1)CC2 | i | i | i | i | i | i
Cc1c(CC(=O)O)c(=O)oc2cc3occ(-c4ccc(F)cc4)c3cc12 | i | nt | i | i | i | i
O=S(=O)(Cc1ccccc1)N1CCN(c2ccccc2)CC1 | i | nt | i | i | i | i
CC(C)N1C(=O)CN(C2CCCCCC2)C(=O)C1c1ccccc1F (configuration not stated) | i | nt | i | -56 | i | i
Cc1ccc(/C=N/Nc2nncn2N)cc1 | i | i | i | i | i | 74
O=C1/C(=N\S(=O)(=O)c2cccs2)C([n+]2cccc(Cc3ccccc3)c2)=C([O-])c2ccccc21 | i | i | i | i | i | 139
O=C(CSc1nnc(COc2ccc(Cl)cc2)n1Cc1ccco1)c1ccccc1F | i | nt | 96 | i | i | i
COc1ccc(OCC(=O)Nc2ccc3c(c2)nc(CCN2CCC(C)CC2)n3C)cc1 | i | i | i | i | i | i
COc1cccc(NC2SC(=O)N(c3ccccc3)C2=O)c1 (configuration not stated) | i | i | i | i | i | 59.5
COc1ccc(Cl)cc1-c1n[nH]c(=S)n1C1CCCCC1 | i | i | 97 | i | i | i
O=C(CSc1ccccc1)NCc1ccccc1 | i | i | i | i | i | i
CCN(CC)C(=O)CN(c1cccc(C(F)(F)F)c1)S(C)(=O)=O | i | i | i | i | i | i
O=C(N/N=C/c1ccncc1)c1cc2ccccc2cc1O | i | i | 61.0 | i | i | 311.5
COc1ccc(-c2coc3cc4oc(=O)c(CC(=O)O)c(C)c4cc23)cc1 | nt | i | i | i | nt | 71
CCOC(=O)Nc1ccc(S(=O)(=O)N2CCC(C)CC2)cc1 | i | i | i | i | i | i
CC(=O)Nc1ccc(N=Nc2ccc(O)cc2)cc1 | i | i | i | i | i | 57.0
CC(C)(C)OC(=O)NCCc1nnc(SCc2ccccc2)o1 | i | i | i | i | i | i
S=C1Cc2ccccc2N1 | nt | i | i | -77.3 | nt | i
CCCOC1CCCN(C(=O)CCc2nnc(CCCCc3ccccc3)o2)C1 (configuration not stated) | i | i | i | i | i | 56
O=c1c2ccccc2sc2nc(C3CCCCC3)n(Cc3ccco3)c(=O)c12 | nt | i | i | i | nt | 85.6
SMILES | CHT PAM | Lipid droplet | PHOSPHO1 block | HSF1 inh | CHT inh | HSF-1 act
Cc1ccc(C)c(OCC(O)CN2CCN(CCN3C(=O)c4cccc5cccc(c45)C3=O)CC2)c1 (configuration not stated) | i | i | i | i | i | i
Cn1c(CCN2CCOCC2)nc2cc(NC(=O)c3cccs3)ccc21 | i | i | 64 | i | i | i
N#Cc1ccc(CSc2nc(N)cc(N)n2)cc1 | i | nt | i | i | i | 73.9
C/C(CC(=O)Nc1cccc(Cl)c1Cl)=N\NC(=O)c1ccccc1N | i | i | i | i | i | 55.4
CCCc1cc(=O)[nH]c(SCC(=O)N2CCOCC2)n1 | i | i | i | i | i | i
Cc1ccc2c(c1)c(Sc1ccccc1)c(CC(=O)O)n2C | i | i | i | i | i | i
